Here are results for six compounds from ChEMBL document CHEMBL1142103, “Bioactive lignans from Peperomia heyneana” (J Nat Prod, 2007).

For series [1], the system named is Human immunodeficiency virus 1. In words: Antiviral activity against on HIV1 3b infected C8166 cells assessed as syncytial cell formation after 3 days. The format is functional, organism-based. Particulars: Human immunodeficiency virus 1, 3b, C8166, 72 h. In outline:
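C8166 cells (8 × 10^5/mL) seeded with serial concentrations of compound, then infected with HIV-1 IIIB at 1300 TCID50/well; 3 days at 37 °C, 5% CO2. Syncytia (multinucleated giant cells) counted per well under inverted microscope; percent inhibition of syncytium formation versus untreated infected controls gives EC50.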

Series [2] is described as follows: Cytotoxicity against C8166 cells by MTT method. In kind it is cell-based. Particulars: human. Summed up: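 Uninfected C8166 cells (4 × 10^5/mL) exposed to graded compound concentrations for 72 h at 37 °C, 5% CO2. Supernatant removed, MTT (5 mg/mL stock in PBS) added for 4 h, formazan dissolved in 50% DMF–20% SDS, absorbance read at 595/630 nm. CC50 (50% loss of viable cells) taken from dose-response curve.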

Series [3] is described as follows: Selectivity index, ratio of CC50 for C8166 cells to IC50 for HIV1 infected C8166 cells. The format is functional. In outline: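 Therapeutic index computed as CC50 (MTT viability of uninfected C8166, 72 h) divided by EC50 (inhibition of HIV-1 IIIB syncytium formation in C8166, 3 days), both run in parallel.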

Each structure is given as a SMILES string. pEC50: −log10 of the molar value.

As usually defined, the pEC50 is the EC50 on a negative log10 scale, so that one unit is a factor of ten. For orientation: CC50 means the concentration giving 50% cytotoxicity. Low readings indicate harm at low concentration, high ones better tolerance by the cells. As for `COc1cc(C(c2cc(OC)c3c(c2)OCO3)[C@@H]2COC(=O)[C@H]2C)cc2c1OCO2` [PEPEROMIN A], the pEC50 in series [1] was 5.28. In addition, the half-maximal cytotoxic concentration (CC50) in series [2] is 43.2 µM. Further, in series [3], the “Ratio CC50/EC50” value was 8.2.

Take `COc1cc(C(c2cc(OC)c(OC)c(OC)c2)C2COC(=O)C2C)cc(O)c1OC` (stereo not drawn): the pEC50 in series [1] is 4.56. Moreover, the 50% cytotoxic concentration (CC50) in series [2] worked out at 140 µM. Moreover, in series [3], the “Ratio CC50/EC50” value was determined as 5.1.

With `COc1cc([C@H]2O[C@H](c3cc(OC)c4c(c3)OCO4)[C@@H](COC(C)=O)[C@@H]2CO)cc(OC)c1O`, in series [1], the negative logarithm of the EC50 (pEC50) was 4.30. Besides, it took 229 µM to reach half-maximal cytotoxicity in series [2] (CC50). The “Ratio CC50/EC50” value in series [3] is recorded as 4.6.

As for `COc1cc([C@@H](c2cc(OC)c3c(c2)OCO3)[C@@H]2COC(=O)[C@H]2C)cc(OC)c1OC` [PEPEROMIN B], the pEC50 in series [1] was 5.27. The compound further had a CC50 in series [2] of 49.1 µM. Besides, in series [3], the “Ratio CC50/EC50” value is 9.1.

Regarding `COc1cc(C(c2cc(OC)c(OC)c(OC)c2)[C@@H]2COC(=O)[C@H]2C)cc(OC)c1OC` [PEPEROMIN C], the pEC50 in series [1] is 4.37. In series [2], this compound registered a 50% cytotoxic concentration (CC50) of 192 µM. The “Ratio CC50/EC50” value in series [3] came to 4.5.

Turning to `Cc1cn([C@H]2C[C@H](N=[N+]=[N-])[C@@H](CO)O2)c(=O)[nH]c1=O` [ZIDOVUDINE], the pEC50 in series [1] was 7.77. Also, in series [2], the CC50 was determined as 4550 µM. For the same compound, in series [3], the Ratio CC50/EC50 was > 100000.
